Assays:
[1] = system: HEK-293T; experiment: Incucyte cell viability with HEK293T; format: toxicity, cell-based; conditions: human, 10 µM, compound concentration 10 uM; further: filed as whole numbers so only -1 and 0 and 1 occur
[2] = system: U2OS; experiment: Multiplex assay against U2OS; format: toxicity, cell-based; conditions: human
Outline: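 Compound was added to live cells that had been stained at seeding with Hoechst33342, BioTracker Green Microtubule Cytoskeleton Dye, MitoTracker Red and Annexin V Alexa Fluor 680, and imaging followed on a CQ1 microscope at 37°C and 5% CO2. CellPathfinder machine-learning gating divided cells into Hoechst high-intensity objects or normal cells, normal cells into healthy, pyknosed or fragmented nuclei, and pyknosed cells into mitotic or apoptotic. Tubulin, mitochondrial-mass and membrane-permeability phenotypes are per cents of healthy-nucleus cells.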

[3] = 12 h, 1 µM, compound concentration 1 uM, replicate 1
[4] = 12 h, 1 µM, compound concentration 1 uM, replicate 2
[5] = 12 h, 10 µM, compound concentration 10 uM, replicate 1
[6] = 12 h, 10 µM, compound concentration 10 uM, replicate 2
[7] = 24 h, 1 µM, compound concentration 1 uM, replicate 1
[8] = 24 h, 1 µM, compound concentration 1 uM, replicate 2
[9] = 24 h, 10 µM, compound concentration 10 uM, replicate 1
[10] = 24 h, 10 µM, compound concentration 10 uM, replicate 2
[11] = 48 h, 1 µM, compound concentration 1 uM, replicate 1
[12] = 48 h, 1 µM, compound concentration 1 uM, replicate 2
[13] = 48 h, 10 µM, compound concentration 10 uM, replicate 1
[14] = 48 h, 10 µM, compound concentration 10 uM, replicate 2

Question: Which results are given for `CC(C)[C@H](CO)Nc1nc(Nc2cccc(Cl)c2)c2ncn(C(C)C)c2n1` [PURVALANOLA]?
Answer: Growth Rate ([1]; 6 h, replicate number 1, timepoint 6 hours): 0; Growth Rate ([1]; 12 h, replicate number 1, timepoint 12 hours): 0; Growth Rate ([1]; 18 h, replicate number 1, timepoint 18 hours): 0; Growth Rate ([1]; 24 h, replicate number 1, timepoint 24 hours): 0; Population Apoptotic (%) [2, 3]: 58%; Population Fragmented Nuclei (%) [2, 3]: 13%; Population Healthy Nuclei (%) [2, 3]: 76%; Population Hoechst High Intensity Objects (%) [2, 3]: 12%; Population Membrane Permeable-Phenotype (%) [2, 3]: 1%; Population Mitochondria Different-Phenotype (%) [2, 3]: 15%; Population Mitotic Cells (%) [2, 3]: 41%; Population Normal (%) [2, 3]: 87%; Population Pyknosed Nuclei (%) [2, 3]: 10%; Population Tubulin-Different-Phenotype (%) [2, 3]: 12%; Total Cell Count [2, 3]: 212; Population Apoptotic (%) [2, 4]: 50%; Population Fragmented Nuclei (%) [2, 4]: 8%; Population Healthy Nuclei (%) [2, 4]: 88%; Population Hoechst High Intensity Objects (%) [2, 4]: 10%; Population Membrane Permeable-Phenotype (%) [2, 4]: 7%; Population Mitochondria Different-Phenotype (%) [2, 4]: 21%; Population Mitotic Cells (%) [2, 4]: 50%; Population Normal (%) [2, 4]: 89%; Population Pyknosed Nuclei (%) [2, 4]: 3%; Population Tubulin-Different-Phenotype (%) [2, 4]: 15%; Total Cell Count [2, 4]: 111; Population Apoptotic (%) [2, 5]: 68%; Population Fragmented Nuclei (%) [2, 5]: 23%; Population Healthy Nuclei (%) [2, 5]: 55%; Population Hoechst High Intensity Objects (%) [2, 5]: 13%; Population Membrane Permeable-Phenotype (%) [2, 5]: 39%; Population Mitochondria Different-Phenotype (%) [2, 5]: 96%; Population Mitotic Cells (%) [2, 5]: 32%; Population Normal (%) [2, 5]: 86%; Population Pyknosed Nuclei (%) [2, 5]: 21%; Population Tubulin-Different-Phenotype (%) [2, 5]: 100%; Total Cell Count [2, 5]: 129; Population Apoptotic (%) [2, 6]: 83%; Population Fragmented Nuclei (%) [2, 6]: 13%; Population Healthy Nuclei (%) [2, 6]: 79%; Population Hoechst High Intensity Objects (%) [2, 6]: 7%; Population Membrane Permeable-Phenotype (%) [2, 6]: 23%; Population Mitochondria Different-Phenotype (%) [2, 6]: 95%; Population Mitotic Cells (%) [2, 6]: 16%; Population Normal (%) [2, 6]: 92%; Population Pyknosed Nuclei (%) [2, 6]: 6%; Population Tubulin-Different-Phenotype (%) [2, 6]: 98%; Total Cell Count [2, 6]: 66; Population Apoptotic (%) [2, 7]: 36%; Population Fragmented Nuclei (%) [2, 7]: 10%; Population Healthy Nuclei (%) [2, 7]: 80%; Population Hoechst High Intensity Objects (%) [2, 7]: 5%; Population Membrane Permeable-Phenotype (%) [2, 7]: 3%; Population Mitochondria Different-Phenotype (%) [2, 7]: 7%; Population Mitotic Cells (%) [2, 7]: 63%; Population Normal (%) [2, 7]: 94%; Population Tubulin-Different-Phenotype (%) [2, 7]: 6%; Total Cell Count [2, 7]: 221; Population Apoptotic (%) [2, 8]: 60%; Population Fragmented Nuclei (%) [2, 8]: 8%; Population Healthy Nuclei (%) [2, 8]: 83%; Population Hoechst High Intensity Objects (%) [2, 8]: 6%; Population Membrane Permeable-Phenotype (%) [2, 8]: 5%; Population Mitochondria Different-Phenotype (%) [2, 8]: 23%; Population Mitotic Cells (%) [2, 8]: 40%; Population Normal (%) [2, 8]: 93%; Population Pyknosed Nuclei (%) [2, 8]: 8%; Population Tubulin-Different-Phenotype (%) [2, 8]: 9%; Total Cell Count [2, 8]: 157; Population Apoptotic (%) [2, 9]: 67%; Population Fragmented Nuclei (%) [2, 9]: 27%; Population Healthy Nuclei (%) [2, 9]: 48%; Population Hoechst High Intensity Objects (%) [2, 9]: 16%; Population Membrane Permeable-Phenotype (%) [2, 9]: 55%; Population Mitochondria Different-Phenotype (%) [2, 9]: 100%; Population Mitotic Cells (%) [2, 9]: 32%; Population Normal (%) [2, 9]: 83%; Population Pyknosed Nuclei (%) [2, 9]: 24%; Population Tubulin-Different-Phenotype (%) [2, 9]: 100%; Total Cell Count [2, 9]: 133; Population Apoptotic (%) [2, 10]: 80%; Population Fragmented Nuclei (%) [2, 10]: 16%; Population Healthy Nuclei (%) [2, 10]: 65%; Population Hoechst High Intensity Objects (%) [2, 10]: 8%; Population Membrane Permeable-Phenotype (%) [2, 10]: 50%; Population Mitotic Cells (%) [2, 10]: 20%; Population Normal (%) [2, 10]: 91%; Population Pyknosed Nuclei (%) [2, 10]: 17%; Total Cell Count [2, 10]: 66; Population Fragmented Nuclei (%) [2, 11]: 12%; Population Healthy Nuclei (%) [2, 11]: 82%; Population Hoechst High Intensity Objects (%) [2, 11]: 4%; Population Membrane Permeable-Phenotype (%) [2, 11]: 4%; Population Mitochondria Different-Phenotype (%) [2, 11]: 14%; Population Normal (%) [2, 11]: 95%; Population Pyknosed Nuclei (%) [2, 11]: 5%; Population Tubulin-Different-Phenotype (%) [2, 11]: 7%; Total Cell Count [2, 11]: 219; Population Apoptotic (%) [2, 12]: 60%; Population Fragmented Nuclei (%) [2, 12]: 4%; Population Healthy Nuclei (%) [2, 12]: 84%; Population Hoechst High Intensity Objects (%) [2, 12]: 5%; Population Membrane Permeable-Phenotype (%) [2, 12]: 6%; Population Mitochondria Different-Phenotype (%) [2, 12]: 25%; Population Mitotic Cells (%) [2, 12]: 40%; Population Normal (%) [2, 12]: 94%; Population Pyknosed Nuclei (%) [2, 12]: 11%; Population Tubulin-Different-Phenotype (%) [2, 12]: 10%; Total Cell Count [2, 12]: 168; Population Apoptotic (%) [2, 13]: 77%; Population Fragmented Nuclei (%) [2, 13]: 33%; Population Healthy Nuclei (%) [2, 13]: 17%; Population Hoechst High Intensity Objects (%) [2, 13]: 23%; Population Membrane Permeable-Phenotype (%) [2, 13]: 64%; Population Mitochondria Different-Phenotype (%) [2, 13]: 94%; Population Mitotic Cells (%) [2, 13]: 22%; Population Normal (%) [2, 13]: 76%; Population Pyknosed Nuclei (%) [2, 13]: 49%; Population Tubulin-Different-Phenotype (%) [2, 13]: 100%; Total Cell Count [2, 13]: 189; Population Apoptotic (%) [2, 14]: 100%; Population Fragmented Nuclei (%) [2, 14]: 16%; Population Healthy Nuclei (%) [2, 14]: 62%; Population Hoechst High Intensity Objects (%) [2, 14]: 18%; Population Membrane Permeable-Phenotype (%) [2, 14]: 58%; Population Mitochondria Different-Phenotype (%) [2, 14]: 87%; Population Mitotic Cells (%) [2, 14]: 0%; Population Normal (%) [2, 14]: 81%; Population Pyknosed Nuclei (%) [2, 14]: 20%; Population Tubulin-Different-Phenotype (%) [2, 14]: 93%; Total Cell Count [2, 14]: 94

From ChEMBL document CHEMBL4689842, “EUbOPEN Chemogenomics Library wave 1” (2021)
